Most compounds without a hit are left out; they make up all but 2.3% or so of the library.
HTRA1 inhibitor – HTRA1 serine protease inhibitors, primary screen, biochemical, fluorescence polarization, HTS | recombinant HTRA1, FP-rhodamine activity-based probe | 340,000 tested, 0.5% active | inhibition, % at 5.96 µM; in the data active = inhibition above about 36%;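 note: 0% = enzyme with DMSO and 100% = wells lacking enzyme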
pPAFAH inh – pPAFAH enzyme inhibitors, primary screen, biochemical, fluorescence polarization, human; AID 463082, 2010; recombinant pPAFAH, FP-rhodamine probe fluorescence polarization; Platelet-activating factor acetylhydrolase (Homo sapiens), Q13093; inhibition, % at 3.39 µM; 330,000 tested, 1.5% active;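 active = inhibition above the mean inhibition across the screen plus 3 SD, cut at about 25% in these data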;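 note: inhibitors block binding of the rhodamine activity-based probe so polarization drops; 0% = enzyme with DMSO and 100% = wells lacking pPAFAH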
TCR CD3 inh – inhibitors of human TCR-CD3 interaction, primary screen, biochemical, fluorescence, TAMRA-labeled TCR probe; 360,000 tested, 0.37% active; inhibition, % at 9.4 µM; AID 651800, 2012;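 note: recombinant mutant TCR 2C K166C tagged with TAMRA read by polarization; 0% = receptor in buffer alone and 100% = receptor with positive control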
mABHD4 FP – ABHD4 inhibitors, primary screen, biochemical, fluorescence polarization, mouse; (Lyso)-N-acylphosphatidylethanolamine lipase (Mus musculus), Q8VD66; purified mABHD4, FP-Rh probe fluorescence polarization; inhibition, % at 8.92 µM; 370,000 tested, 0.54% active; AID 720543, 2013;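 active = inhibition exceeding the mean over every tested compound plus 3 SD, cut at about 30% in these data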;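 note: 0% = plate median of compound wells and 100% = S159A mutant with DMSO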
Target sequence (Q8VD66 whole entry, looked up): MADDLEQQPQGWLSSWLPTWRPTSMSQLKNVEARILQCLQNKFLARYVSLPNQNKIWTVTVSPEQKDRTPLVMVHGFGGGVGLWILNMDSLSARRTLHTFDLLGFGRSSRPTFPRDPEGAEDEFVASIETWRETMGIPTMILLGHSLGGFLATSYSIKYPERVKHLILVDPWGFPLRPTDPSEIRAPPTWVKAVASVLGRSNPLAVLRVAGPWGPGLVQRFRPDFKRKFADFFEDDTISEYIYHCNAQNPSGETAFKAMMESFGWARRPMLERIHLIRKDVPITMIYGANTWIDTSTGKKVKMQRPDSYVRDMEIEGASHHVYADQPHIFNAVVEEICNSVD
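Assay system: Wild-type mouse ABHD4 protein | Medium: HEPES pH 7.0 buffer, 150 mM NaCl, 0.01% Pluronic F-127 | Incubation: Enzyme–compound pre-incubation 45 min, then probe 60 min, both 25 °C | Technique: Fluorescence polarization with parallel and perpendicular emission, 525/598 nm | Evaluation: % inhibition of FP-Rh probe binding versus controls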
SIAE inh – human SIAE inhibitors, primary screen, biochemical, fluorescence polarization, FP-Rh probe, 1536-well HTS; inhibition, % at 9.66 µM; AID 1053197, 2014; 370,000 tested, 0.69% active; SIAE FP-Rh probe binding;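 active = inhibition above a cutoff: mean of compounds within the control limits plus 3 SD of those, cut at about 17% in these data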;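 note: 0% = plate median of compound wells and 100% = probe without SIAE protein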
BSA probe FL – compounds interfering with TAMRA-BSA probe, counter-screen for TCR-CD3 interaction inhibitor project, biochemical, fluorescence, TAMRA-labeled BSA | shares compounds with TCR CD3 inh | TAMRA-labeled BSA probe fluorescence counterscreen | inhibition, % at 9.4 µM | 1,200 tested, 10% active | AID 652035, 2013; in the data active = inhibition above about 23%;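 note: 0% = buffer low control and 100% = reference high control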
TCR-CD3 inh conf – TCR-CD3 interaction inhibitors, retest, confirmation, biochemical, fluorescence, TAMRA-labeled TCR probe; TAMRA-labeled TCR probe fluorescence binding assay; 1,200 tested, 48% active; inhibition, % at 9.4 µM; AID 652036, 2013; shares compounds with TCR CD3 inh
* marks the source's active call; other numbers are inactive results; · = no result shown. Cut-off read from the data, not from the text of the source, unless noted: active = inhibition above about 19%; inactive = the rest.

SMILES | HTRA1 inhibitor | pPAFAH inh | TCR CD3 inh | mABHD4 FP | SIAE inh | BSA probe FL | TCR-CD3 inh conf
O=C(CCCOc1ccc(Cl)cc1Cl)Nc1cc(S(=O)(=O)N2CCOCC2)ccc1N1CCOCC1 | -26 | · | 5 | 6 | -4 | · | ·
COC(=O)[C@]12C[C@H](CC(=O)NCc3ccc(C)o3)C(=O)N(Cc3ccco3)C1=C[C@H](C(C)C)O[C@@H]2C1CC1 | · | · | · | -5 | 4 | · | ·
C[C@H](CO)N1C[C@H](C)[C@@H](CN(C)S(=O)(=O)c2ccccc2)Oc2c(NC(=O)Nc3ccc(C(F)(F)F)cc3)cccc2C1=O | -63 | 12 | 0 | -35 | -50 | · | ·
CC(=O)NC(c1ccc(F)c(F)c1)c1nc(-c2cccc(C(C)C)c2)cs1 (stereo not drawn) | · | · | 3 | -30 | -14 | · | ·
C[C@@H]1CN([C@H](C)CO)C(=O)c2cc(NC(=O)Nc3ccc(C(F)(F)F)cc3)ccc2O[C@H]1CN(C)S(=O)(=O)c1ccccc1 | -113 | -28 | 30* | -132 | -174 | -2 | 15
Fc1ccccc1-c1nc(N2CCCCC2)c2ccccc2n1 | -10 | 1 | 28* | 2 | -5 | 14 | 7
CCOC(=O)[C@]12CCCCC/C=C\1N(CCc1ccc(Cl)cc1)C(=O)[C@H]2CC(=O)NCCCN1CCCC1=O | · | · | · | 1 | -1 | · | ·
COc1ccc2c(c1)C[C@@H]1CC(C)(C)CN1S2(=O)=O | · | · | · | 0 | 1 | · | ·
CCCCCC(=O)NC(=S)NC1C2CC3CC(C2)CC1C3 (stereo not drawn) | -15 | 5 | 35* | 6 | -3 | 2 | 29*
O=C(NCC(=O)N(CC1CCCO1)C(C(=O)NC1CCCCC1)c1ccccc1)c1cccs1 (stereo not drawn) | -6 | -3 | 29* | -4 | 6 | 4 | 2
CCOc1ccccc1NC(=O)C(=O)N/N=C/c1cc(Br)ccc1O | 14 | 26* | 28* | 14 | 1 | -10 | 21*
COc1ccc(-c2[nH]ncc2N=Nc2cc(C)cc(C)c2)cc1 | -40 | -5 | 4 | -18 | -6 | · | ·
S=c1[nH]nc(-c2cc(-c3ccccn3)nc3ccccc23)o1 | 2 | 3 | 33* | 2 | -5 | -3 | 7
O=C(N/N=C/C(Br)=C\c1ccccc1)c1ccco1 | · | -2 | 170* | -5 | -2 | 0 | 4
CC(=O)c1ccc(OC2(C)CCN(Cc3cc4ccccc4[nH]3)C2)cc1 (stereo not drawn) | · | · | 31* | 6 | 9 | 2 | 3
C/C(=N\NC(=S)NCC(C)(C)C)c1cc(F)cc(F)c1O | 35 | 9 | 27* | 8 | 3 | -11 | 1
CC(=O)Nc1c(-c2ccc(C(F)(F)F)cc2)nc2ncccn12 | · | · | · | 17 | 2 | · | ·
CN(CCC#N)C(=O)COC(=O)c1c2c(nc3ccccc13)/C(=C/c1ccco1)CC2 | 19 | 27* | 52* | 42* | 20* | -14 | 32*
CCCc1nnc(NC(=O)CS(=O)(=O)c2ccccc2)s1 | -2 | -1 | 30* | -3 | -5 | -1 | 1
Cc1cc(C)cc(NC(=O)C(OC(=O)c2ccc(NC(=O)CC#N)cc2)c2ccccc2)c1 (stereo not drawn) | -92 | 3 | 27* | -78 | -111 | -6 | 10
CCNc1nc(Oc2c(Cl)cccc2Cl)cc(C(F)(F)F)n1 | -7 | 0 | 8 | 4 | -6 | · | ·
Cc1cccc(CCNC(=O)Cn2nc(-c3ccccc3)ccc2=O)c1 | · | · | · | -1 | 0 | · | ·
C=CCn1c(O)c(N=NC(=O)CNC(=O)/C=C/c2ccco2)c2ccccc21 | 4 | 13 | 23* | 0 | 3 | -5 | 20*
CCc1n[nH]c(=S)n1/N=C/c1cc(OC)cc([N+](=O)[O-])c1O | 18 | 10 | 44* | 21 | 8 | -14 | 44*
O=c1c(OC2OC(CO)C(O)C(O)C2OC2OC(CO)C(O)C(O)C2O)c(-c2ccc(O)cc2)oc2cc(O)cc(O)c12 (stereo not drawn) | 1 | 11 | 23* | 1 | 8 | -4 | 14
SMILES | HTRA1 inhibitor | pPAFAH inh | TCR CD3 inh | mABHD4 FP | SIAE inh | BSA probe FL | TCR-CD3 inh conf
Nc1[nH]c(C(=O)c2ccc(Br)cc2)c(-c2ccc(Cl)cc2Cl)c1C(=O)NCCc1c[nH]c2ccccc12 | · | · | -11 | 16 | 13 | · | ·
COc1ccc(-n2c(SCC(=O)Nc3cc(C)c(NC(=O)c4ccccc4)cc3OC)nnc2-c2cccnc2)cc1 | · | · | · | 0 | 1 | · | ·
CCOc1cccc(/C=N/NC(=S)Nc2cc(S(=O)(=O)N3CCOCC3)ccc2N2CCOCC2)c1O | 9 | 9 | 21* | 14 | 9 | -2 | 3
Oc1ccccc1N=N/C(=N/Nc1ccccc1O)c1ccccc1 | 9 | 10 | 0 | 0 | 4 | · | ·
O=C(CSc1nc2ccccc2c(=O)n1-c1ccc(F)c(Cl)c1)Nc1cccc(S(=O)(=O)N2CCOCC2)c1 | -35 | 0 | 22* | -44 | -57 | 7 | 19*
S=C(Nc1ccc(Br)cc1)OC1CCC12CCC(c1ccccc1)CC2 (stereo not drawn) | · | · | · | -25 | -16 | · | ·
Nc1nonc1C(=O)N/N=C/c1cc(Br)ccc1O | · | 7 | 23* | 15 | -2 | -8 | 20*
CCCCNC(=O)C1CCCN1C(=O)Nc1ccc2c(c1)OCO2 (stereo not drawn) | · | · | · | 5 | 0 | · | ·
Cc1ccc(C(=O)Nc2cccc([N+](=O)[O-])c2)cc1S(=O)(=O)Nc1ccc(NC(=O)c2ccccc2)cc1 | -88 | -18 | 30* | -98 | -50 | 10 | 23*
CN(C)CC(=O)N[C@@H]1C[C@@H]2O[C@@H](CO)CC[C@@H]2O[C@@H]1CCc1ccc(C2=CCCCC2)cc1 | · | · | · | 4 | -1 | · | ·
O=C(NCCc1c[nH]c2ccccc12)OCc1cn(Cc2ccc(F)c(F)c2)nn1 | · | · | · | -3 | 4 | · | ·
N#Cc1ccc(CC(=O)c2ccccc2)[nH]c1=O | 28 | · | 60* | 43* | 7 | 16 | 9
O=C(Cc1nnc(NC(=O)c2ccccc2)s1)N/N=C/c1ccco1 | 4 | 2 | 19* | -15 | 1 | -6 | 4
COc1ccc(Cl)cc1NC(=O)c1cccc(S(=O)(=O)Nc2c(C)n(C)n(-c3ccccc3)c2=O)c1 | · | · | 6 | 6 | 3 | · | ·
COc1ccc(C(=O)NNC(=S)NC(=O)c2ccc(Br)o2)cc1OC | 1 | 5 | 20* | 7 | 5 | -5 | 25*

Screening data as filed in PubChem BioAssay.
